Measured values reported in ChEMBL document CHEMBL4049441, “Transforming Sphingosine Kinase 1 Inhibitors into Dual and Sphingosine Kinase 2 Selective Inhibitors: Design, Synthesis, and in Vivo Activity” (J Med Chem, 2017).
Active and inactive are the calls of the source. The rule behind the calls is not given here.

How the values were obtained:
[1] = molecular target: T1, Sphingosine kinase 2 (Homo sapiens) (UniProt Q9NRA0); test: Inhibition of recombinant human SPHK2 assessed as residual activity at 0.3 uM using sphingosine as substrate after 30 mins in presence of gamma-[32P]-ATP by liquid scintillation counting relative to control
T1 sequence (whole entry): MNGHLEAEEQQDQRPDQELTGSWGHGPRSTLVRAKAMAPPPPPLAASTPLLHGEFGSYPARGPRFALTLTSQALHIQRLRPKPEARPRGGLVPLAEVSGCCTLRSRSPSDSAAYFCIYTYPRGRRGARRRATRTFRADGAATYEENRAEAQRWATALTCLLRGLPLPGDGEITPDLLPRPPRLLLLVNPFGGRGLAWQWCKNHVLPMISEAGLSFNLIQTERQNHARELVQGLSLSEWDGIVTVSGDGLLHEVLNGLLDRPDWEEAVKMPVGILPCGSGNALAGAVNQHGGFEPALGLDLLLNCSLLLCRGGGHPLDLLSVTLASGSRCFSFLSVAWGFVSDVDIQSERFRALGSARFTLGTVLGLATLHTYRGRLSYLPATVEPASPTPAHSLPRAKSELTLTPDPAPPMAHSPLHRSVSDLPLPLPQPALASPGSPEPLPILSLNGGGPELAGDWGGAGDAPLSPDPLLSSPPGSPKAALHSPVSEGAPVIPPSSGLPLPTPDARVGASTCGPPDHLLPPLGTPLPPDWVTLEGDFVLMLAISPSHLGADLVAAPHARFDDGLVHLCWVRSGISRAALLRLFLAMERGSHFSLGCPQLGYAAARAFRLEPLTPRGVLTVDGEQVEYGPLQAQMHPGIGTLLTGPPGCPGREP
Procedure, shortened: (§1)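 Recombinant human SphK1 or SphK2 from cell lysate, briefly incubated with or without compound at 0.3 μM, sphingosine (5 μM for SphK1, 10 μM for SphK2) and 250 μM γ-[³²P]ATP. Radiolabelled S1P extracted, resolved by TLC and counted by scintillation. Activity reported as % of no-inhibitor control; triplicate.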

Mus musculus [2] = test: In vivo inhibition of SPHK2 in C57BL/6J mouse assessed as increase in S1P levels at 10 mg/kg, ip after 2 to 6 hrs by LC-MS/MS analysis; assay type: functional, organism-based
Procedure, shortened: (§2)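 Single intraperitoneal dose of 10 mg/kg in C57BL6/j mice, groups of 3 to 4; vehicle controls received an equal volume of 2% hydroxypropyl-β-cyclodextrin. Blood was sampled at set time points over 24 h. Whole blood (10 μl) was extracted in methanol:chloroform (3:1) with D7-S1P and D7-sphingosine internal standards, base-hydrolysed with KOH, and S1P quantified by reverse-phase C18 LC-MS-MS.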

[3] = molecular target: T1, Sphingosine kinase 2 (Homo sapiens); test: Inhibition of SPHK2 in human U937 cells assessed as decrease in S1P levels after 2 hrs by LC-MS/MS analysis; assay type: cell-based
Procedure, shortened: (§3)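 U937 human histiocytic lymphoma cells (express both SphK isotypes) incubated with compound for 2 h, pelleted, lysed; 2–3 × 10⁶ cells extracted in methanol:chloroform (3:1) with D7-S1P/D7-sphingosine internal standards, KOH hydrolysis, then S1P and sphingosine measured by LC-MS-MS. Expressed as pmol per 10⁶ cells; duplicate experiments; unpaired t test against control.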

Mus musculus [4] = test: In vivo inhibition of SPHK2 in C57BL/6J mouse assessed as increase in S1P levels at 10 mg/kg, ip after 24 hrs by LC-MS/MS analysis; assay type: functional, organism-based; procedure, shortened: as §2
[5] = molecular target: T1, Sphingosine kinase 2 (Homo sapiens); test: Inhibition of SPHK2 in human U937 cells assessed as effect on sphingosine levels at 0.3 to 1 uM after 2 hrs by LC-MS/MS analysis; assay type: cell-based; procedure, shortened: as §3
[6] = molecular target: T1, Sphingosine kinase 2 (Homo sapiens); test: Inhibition of SPHK2 in human U937 cells assessed as effect on sphingosine levels at 0.1 to 1 uM after 2 hrs by LC-MS/MS analysis; assay type: cell-based; procedure, shortened: as §3
Sphingosine kinase 2 [7] = molecular target: T2, Sphingosine kinase 2 (Homo sapiens, UniProt Q9NRA0); test: Inhibition of recombinant human SPHK2 at using sphingosine as substrate after 30 mins in presence of gamma-[32P]-ATP by liquid scintillation counting
T2 sequence (Q9NRA0 whole entry): T1 sequence (whole entry)

Sphingosine kinase 2 [8] = molecular target: T3, Sphingosine kinase 2 (Mus musculus, UniProt Q9JIA7); test: Inhibition of recombinant mouse SPHK2 using sphingosine as substrate in presence ATP
T3 sequence (Q9JIA7 whole entry): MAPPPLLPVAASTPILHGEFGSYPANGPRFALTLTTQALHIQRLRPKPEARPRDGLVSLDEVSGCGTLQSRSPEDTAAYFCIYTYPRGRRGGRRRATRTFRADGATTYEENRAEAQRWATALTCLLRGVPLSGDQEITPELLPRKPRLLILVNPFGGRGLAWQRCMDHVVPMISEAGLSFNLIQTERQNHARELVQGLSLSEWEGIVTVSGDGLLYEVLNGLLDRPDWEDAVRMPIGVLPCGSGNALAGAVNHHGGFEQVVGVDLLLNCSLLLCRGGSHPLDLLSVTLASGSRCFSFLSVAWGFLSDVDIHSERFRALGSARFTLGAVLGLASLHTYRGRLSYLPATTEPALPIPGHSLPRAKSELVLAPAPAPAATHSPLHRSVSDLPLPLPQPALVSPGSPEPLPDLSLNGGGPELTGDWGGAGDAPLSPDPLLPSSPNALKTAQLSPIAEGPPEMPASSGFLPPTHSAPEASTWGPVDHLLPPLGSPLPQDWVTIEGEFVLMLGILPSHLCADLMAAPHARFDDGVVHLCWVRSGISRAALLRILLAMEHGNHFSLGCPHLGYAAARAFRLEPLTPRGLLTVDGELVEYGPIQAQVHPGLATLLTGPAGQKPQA

[9] = Selectivity ratio of Ki for recombinant human SPHK1 to Ki for recombinant mouse SPHK2
Sphingosine kinase 1 [10] = molecular target: T4, Sphingosine kinase 1 (Homo sapiens, UniProt Q9NYA1); test: Inhibition of recombinant human SPHK1 using sphingosine as substrate in presence ATP; procedure, shortened: as §1
[11] = molecular target: T1, Sphingosine kinase 2 (Homo sapiens); test: Inhibition of recombinant human SPHK2 using sphingosine as substrate up to 1 uM after 30 mins in presence of gamma-[32P]-ATP by liquid scintillation counting
Sphingosine kinase 1 [12] = molecular target: T4, Sphingosine kinase 1

T4 sequence (Q9NYA1 whole entry): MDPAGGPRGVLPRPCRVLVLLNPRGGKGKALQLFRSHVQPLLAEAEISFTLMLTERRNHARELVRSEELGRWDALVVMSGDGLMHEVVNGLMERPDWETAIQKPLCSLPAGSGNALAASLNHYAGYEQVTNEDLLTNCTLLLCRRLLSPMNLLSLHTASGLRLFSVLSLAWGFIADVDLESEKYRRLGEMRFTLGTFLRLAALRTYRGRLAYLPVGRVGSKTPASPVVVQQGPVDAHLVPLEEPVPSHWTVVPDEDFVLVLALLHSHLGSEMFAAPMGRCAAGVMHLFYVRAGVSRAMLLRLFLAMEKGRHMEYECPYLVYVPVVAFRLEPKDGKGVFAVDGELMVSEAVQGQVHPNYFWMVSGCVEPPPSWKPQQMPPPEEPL

| Activity [1] [%] | Compound | other results |
| --- | --- | --- |
| 43 | N=C(N)N1CCC[C@H]1Cc1nc(-c2ccc(Nc3nc(-c4cc(F)cc(F)c4)cs3)cc2)no1 |  |
| 55 | N=C(N)N1CCC[C@H]1Cc1nc(-c2ccc(Nc3nc(-c4ccc(F)cc4)cs3)cc2)no1 |  |
| 27 | N=C(N)N1CCC[C@H]1Cc1nc(-c2ccc(Nc3nc(-c4ccc(-c5ccccc5)cc4)cs3)cc2)no1 | inhibition (Mus musculus [2]): Active; inhibition [3]: Dose-dependent effect; inhibition (Mus musculus [4]): inactive; inhibition [5]: Active; inhibition [6]: Active; Ki (Sphingosine kinase 2 [7]): 90 nM |
| 28 | N=C(N)N1CCC[C@H]1Cc1nc(-c2ccc(Nc3nc(-c4cccc(C(F)(F)F)c4)cs3)cc2)no1 | inhibition [3]: Dose-dependent effect; inhibition [6]: Active; Ki (Sphingosine kinase 2 [7]): 90 nM |
| 85 | N=C(N)N1CCC[C@H]1Cc1nc(-c2ccc(Nc3nc(-c4ccc(-c5cccc(C(F)(F)F)c5)cc4)cs3)cc2)no1 |  |
| 82 | N=C(N)N1CCC[C@H]1Cc1nc(-c2ccc(Nc3nc(-c4cccc(OC(F)(F)F)c4)cs3)cc2)no1 |  |
| 73 | N=C(N)N1CCC[C@H]1Cc1nc(-c2ccc(Nc3nc(-c4cccc(-c5ccccc5)c4)cs3)cc2)no1 |  |
|  | CCCCCCCCc1ccc2cc(-c3noc(C4CCCN4C(=N)N)n3)ccc2c1 (single isomer, unassigned) | Ki (Sphingosine kinase 2 [8]): 1300 nM; Ratio Ki [9]: 10; Ki (Sphingosine kinase 1 [10]): 12000 nM |
| 33 | N=C(N)N1CCC[C@H]1Cc1nc(-c2ccc(Nc3nc(-c4ccc(F)c(C(F)(F)F)c4)cs3)cc2)no1 | Ki (Sphingosine kinase 2 [7]): 170 nM |
| 100 | COc1cccc(-c2csc(Nc3ccc(-c4noc(C[C@@H]5CCCN5C(=N)N)n4)cc3)n2)c1 |  |
| 96 | N=C(N)N1CCC[C@H]1Cc1nc(-c2ccc(Nc3nc(-c4ccc(-c5ccc(C(F)(F)F)cc5)cc4)cs3)cc2)no1 |  |
| 48 | N=C(N)N1CCC[C@H]1Cc1nc(-c2ccc(Nc3nc(-c4cc(C(F)(F)F)ccc4F)cs3)cc2)no1 |  |
| 94 | N=C(N)N1CCC[C@H]1Cc1nc(-c2ccc(Nc3nc(-c4ccncc4)cs3)cc2)no1 |  |
| 55 | N=C(N)N1CCC[C@H]1Cc1nc(-c2ccc(Oc3nc(-c4ccc(C(F)(F)F)cc4)cs3)cc2)no1 |  |
| 44 | N=C(N)N1CCC[C@H]1Cc1nc(-c2ccc(Nc3nc(-c4ccccc4F)cs3)cc2)no1 |  |
| 51 | N=C(N)N1CCC[C@H]1Cc1nc(-c2ccc(Nc3nc(-c4ccc(Cl)cc4)cs3)cc2)no1 |  |
| 100 | COc1ccc(-c2csc(Nc3ccc(-c4noc(C[C@@H]5CCCN5C(=N)N)n4)cc3)n2)cc1OC |  |
| 45 | N=C(N)N1CCC[C@H]1Cc1nc(-c2ccc(Nc3nc(-c4cccc(Cl)c4)cs3)cc2)no1 |  |
| 100 | COc1ccc(-c2csc(Nc3ccc(-c4noc(C[C@@H]5CCCN5C(=N)N)n4)cc3)n2)cc1 |  |

| Activity [1] [%] | Compound | other results |
| --- | --- | --- |
| 72 | N=C(N)N1CCC[C@H]1Cc1nc(-c2ccc(Nc3nc(-c4ccccc4C(F)(F)F)cs3)cc2)no1 |  |
| 51 | N=C(N)N1CCC[C@H]1Cc1nc(-c2ccc(Nc3nc(-c4ccc(F)c(F)c4)cs3)cc2)no1 |  |
| 31 | N=C(N)N1CCC[C@H]1Cc1nc(-c2ccc(Nc3nc(-c4ccc(-c5ccc(F)cc5)cc4)cs3)cc2)no1 |  |
| 94 | N=C(N)N1CCC[C@H]1Cc1nc(-c2ccc(Nc3nc(-c4cccnc4)cs3)cc2)no1 |  |
| 100 | CN(c1ccc(-c2noc(C[C@@H]3CCCN3C(=N)N)n2)cc1)c1nc(-c2ccc(-c3ccccc3)cc2)cs1 | inhibition [11]: inactive |
| 44 | N=C(N)N1CCC[C@H]1Cc1nc(-c2ccc(Nc3nc(-c4ccc(OC(F)(F)F)cc4)cs3)cc2)no1 | Ki (Sphingosine kinase 2 [7]): 250 nM |
| 36 | N=C(N)N1CCC[C@H]1Cc1nc(-c2ccc(Nc3nc(-c4ccc(C(F)(F)F)cc4)cs3)cc2)no1 | Ki (Sphingosine kinase 2 [7]): 390 nM |
| 44 | N=C(N)N1CCC[C@H]1Cc1nc(-c2ccc(Nc3nc(-c4cccc(Br)c4)cs3)cc2)no1 |  |
| 46 | N=C(N)N1CCC[C@H]1Cc1nc(-c2ccc(Nc3nc(-c4ccc(Cl)c(Cl)c4)cs3)cc2)no1 |  |
| 46 | N=C(N)N1CCC[C@H]1Cc1nc(-c2ccc(Nc3nc(-c4ccc(Br)cc4)cs3)cc2)no1 |  |
| 67 | Cc1ccc(-c2csc(Nc3ccc(-c4noc(C[C@@H]5CCCN5C(=N)N)n4)cc3)n2)cc1C |  |
| 83 | N=C(N)N1CCC[C@H]1Cc1nc(-c2ccc(Nc3nc(-c4ccccc4)cs3)cc2)no1 |  |
| 71 | COc1ccc(-c2csc(Nc3ccc(-c4noc(C[C@@H]5CCCN5C(=N)N)n4)cc3)n2)cc1Cl |  |
| 30 | N=C(N)N1CCC[C@H]1Cc1nc(-c2ccc(Nc3nc(-c4cc(F)cc(C(F)(F)F)c4)cs3)cc2)no1 | Ki (Sphingosine kinase 2 [7]): 170 nM |
| 80 | Cc1ccc(-c2csc(Nc3ccc(-c4noc(C[C@@H]5CCCN5C(=N)N)n4)cc3)n2)cc1 |  |
| 67 | N=C(N)N1CCC[C@H]1Cc1nc(-c2ccc(Nc3nc(-c4cc5ccccc5o4)cs3)cc2)no1 |  |
|  | CCCCCOc1ccc2cc(-c3noc([C@H]4[C@@H](O)CCN4C(=N)N)n3)ccc2c1 | Ki (Sphingosine kinase 1 [12]): 730 nM |
| 45 | N=C(N)N1CCC[C@H]1Cc1nc(-c2ccc(Nc3nc(-c4cccc(F)c4)cs3)cc2)no1 |  |
| 63 | N=C(N)N1CCC[C@H]1Cc1nc(-c2ccc(Nc3nc(-c4cc(C(F)(F)F)cc(C(F)(F)F)c4)cs3)cc2)no1 |  |
